High-throughput results from PubChem BioAssay.
CCR6 antagonist: antagonists of human CCR6 receptor | P51684 | CHO-K1 CCR6 PathHunter beta-arrestin, luminescence, CCL20-stimulated | inhibition, % at 20 µM | 340,000 compounds, 0.49% hits;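 active means compounds whose inhibition of the agonist-driven luminescence signal at 20 µM reaches about 50%, limit read from the data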;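 further: cells stimulated with CCL20 at 14 nM final; plate controls were DMSO with CCL20 for no effect and DMSO without agonist for full effect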
Target sequence (P51684 whole entry, looked up): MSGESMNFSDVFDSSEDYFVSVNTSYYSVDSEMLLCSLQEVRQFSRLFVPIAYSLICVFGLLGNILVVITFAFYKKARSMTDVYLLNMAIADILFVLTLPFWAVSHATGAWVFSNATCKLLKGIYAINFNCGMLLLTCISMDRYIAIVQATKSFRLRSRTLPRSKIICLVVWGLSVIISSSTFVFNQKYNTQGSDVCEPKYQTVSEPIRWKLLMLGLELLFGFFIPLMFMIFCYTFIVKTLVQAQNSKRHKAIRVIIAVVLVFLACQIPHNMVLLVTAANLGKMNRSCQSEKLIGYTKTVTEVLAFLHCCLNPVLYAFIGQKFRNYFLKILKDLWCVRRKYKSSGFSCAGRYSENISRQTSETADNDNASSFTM
APJ antagonist: blocks the human apelin receptor APJ | P35414 | AID 2521 | inhibition, % at 20 µM | 330,000 compounds, 0.32% hits | CHO-K1 APJ beta-arrestin complementation, luminescence;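 active means inhibition above about 40% at 20 µM, limit read from the data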;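 further: cells challenged with 10 nM apelin-13 agonist together with compound; plate controls were apelin-13 plus DMSO wells for no effect and DMSO wells lacking apelin-13 for full effect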
CXCR6 block: blocks human CXCR6 beta-arrestin recruitment | inhibition, % at 20 µM | 360,000 compounds, 0.36% hits | O00574 | CHO-K1 PathHunter CXCR6 beta-arrestin, luminescence; in the data active means inhibition above about 34%, passing the limit was not always enough;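 further: antagonist mode with CXCL16 agonist at 10 nM final; 0% = 10 nM CXCL16 with DMSO and 100% = unstimulated wells without agonist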
EBI2 antag: blocks human EBI2 receptor beta-arrestin signaling. inhibition, % at 5 µM. EBI2 beta-arrestin recruitment, luminescence, 7a,25-OHC stimulated. P32249. 360,000 compounds, 0.81% hits. AID 651636; in the data active means inhibition above about 38%;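 further: enzyme fragment complementation signal reports receptor beta-arrestin coupling in cells; 0% = agonist plus DMSO wells and 100% = wells without agonist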
APJ ag: agonists of human APJ apelin receptor; P35414; CHO-K1 APJ PathHunter beta-arrestin, luminescence; 0% DMSO wells, 100% apelin; activation, % at 20 µM; 330,000 compounds, 0.11% hits; AID 2520;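 active means activation more than six SD over the plate average, tested at 20 µM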;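 further: 0% = DMSO alone and 100% = apelin-13 at 10 nM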
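Assay system: CHO-K1 APJ beta-arrestin complementation cell line / Compound: single test compound dose, 20 µM final, 1% DMSO / Times: overnight seeding, 90 min compound at 25 °C, 1 h detection / Technique: beta-gal luminescence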
EBI2 conf: EBI2 (human) antagonism, single concentration confirmation; EBI2 beta-arrestin luminescence, 7a,25-OHC antagonism; 2,400 compounds, 29% hits; shares compounds with EBI2 antag; inhibition, % at 5 µM;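 active means inhibition of at least 50%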
EBI2 agonist: EBI2 agonism counter-screen | 2,400 tested, under 10 active | EBI2-expressing cells, agonist mode, luminescence, 60 min; 0% vehicle, 100% 7α,25-dihydroxycholesterol control | AID 652000 | activation, % at 5 µM | shares compounds with EBI2 antag;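 active means activation of at least 50%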
bGal cs: beta-galactosidase inhibition counter-screen. shares compounds with EBI2 antag. purified beta-galactosidase, luminescent Galacton Star, 15 min. inhibition, % at 5 µM. 2,400 compounds, 1% hits. AID 652176;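 active means replicate-average signal at least 3 plate SD below neutral wells, shown as high inhibition, flagging enzyme-inhibiting false positives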;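 further: 0% = DMSO wells with enzyme and 100% = wells lacking enzyme; higher means stronger loss of beta-gal luminescence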
* hit, by the source's call; x = no result given; ! = repeats disagree. An excerpt weighted towards active compounds, which were near 1.5% of everything screened.

SMILES | CCR6 antagonist | APJ antagonist | CXCR6 block | EBI2 antag | APJ ag | EBI2 conf | EBI2 agonist | bGal cs
c1ccc(CCNc2ncnc3scc(C4COc5ccccc5O4)c23)cc1 (configuration not stated) | 4 | 14 | -6 | 87* | -3 | 55* | 1 | -1
Cc1cc(NCc2ccccc2)nc2ccccc12 | 8 | 14 | -6 | 3 | -1 | x | x | x
Oc1ccccc1-c1nnc(COc2ccc(Cl)cc2Cl)o1 | 14 | 0 | 20 | 1 | -3 | x | x | x
CCOc1cc(/C=N/NC(=O)CN2CCOCC2)ccc1OCc1ccccc1 | 11 | -3 | -1 | 2 | 3 | x | x | x
O=C(Nc1ccccc1C(F)(F)F)c1ccc(CN2CCC(Cc3ccccc3)CC2)cc1 | 4 | 3 | 16 | 0 | -4 | x | x | x
CCCCC(=O)N(Cc1ccc(F)cc1)C1CCS(=O)(=O)C1 (configuration not stated) | -7 | 8 | -4 | -3 | 0 | x | x | x
O=C1NN(c2ccc(Cl)cc2)C(=O)/C1=C\c1ccc(-c2cccc(C(=O)O)c2)o1 | 22 | x | 20 | -9 | x | x | x | x
Cc1cccc(C)c1N1C(=O)c2ccccc2NC(=O)C1C(=O)Nc1ccc2c(c1)OCCO2 (configuration not stated) | x | x | x | 2 | x | x | x | x
Cc1ccc(NC(=O)C(c2ccccc2)N2CCN(C(=O)c3ccco3)CC2)cc1Cl (configuration not stated) | 4 | 4 | 8 | 3 | -5 | x | x | x
O=C(Nc1ccc(N2CCCCC2)cc1)c1cc([N+](=O)[O-])cc([N+](=O)[O-])c1 | -1 | -10 | -20 | -6 | 0 | x | x | x
COc1ccccc1NS(=O)(=O)c1ccc(C)c(C(=O)N2CCN(c3ccc(O)cc3)CC2)c1 | 0 | 6 | -2 | -3 | 3 | x | x | x
COc1ccc(Nc2oc(COc3ccc(OC)cc3)nc2C#N)cc1 | 14 | -15 | -6 | 52* | 0 | 20 | -1 | 9
COc1cc(C(=O)N2CCN(C(=O)c3cc(-c4ccc(Br)cc4)n[nH]3)CC2)cc(OC)c1OC | 4 | -51 | 2 | 52* | -1 | 10 | -1 | -13
Cc1ccc(S(=O)(=O)N2CCC(C(=O)OCCOc3ccccc3)CC2)cc1C | 13 | 10 | -9 | 45* | -4 | 40 | -1 | -20
COc1cccc(CNC(=O)C2CCN(S(=O)(=O)N3CCC(C)CC3)CC2)c1 | 7 | 27 | 6 | 8 | -1 | x | x | x
COc1cc(-c2nnc(SCc3c(F)cccc3Cl)o2)cc(OC)c1OC | 8 | 2 | -2 | 42* | -2 | 47 | 1 | 0
O=C(c1ccc(Br)cc1)N1CCC(C(=O)N2CCN(Cc3ccccc3)CC2)CC1 | -4 | 14 | 0 | 63* | 0 | 37 | 1 | 10
CC(C)CNc1nnnc2c1sc1nc(N3CCOCC3)c3c(c12)CCCC3 | 17 | 15 | 17 | 22 | 0 | x | x | x
N#C/C(=C/c1ccc2c(c1)OCO2)C(=O)NCCc1c[nH]c2ccccc12 | 13 | 7 | 3 | 51* | 0 | 44 | 1 | 9
c1ccc(Cc2nn3c(COc4ccccc4)nnc3s2)cc1 | -4 | -14 | 3 | 60* | -3 | 40 | 1 | 5
Cc1ccc(-c2nnc(N3CCN(C(=O)COc4ccccc4)CC3)c3ccccc23)cc1 | 16 | 15 | 3 | 86* | -1 | 53* | 0 | -9
COCCCNC(=O)Cn1cnc2c(OCc3ccccc3)ncnc21 | 1 | 11 | -4 | -3 | -3 | x | x | x
Cc1ccc(F)c(S(=O)(=O)NC(=O)C2(C)CCN2C(=O)CCc2ccccc2)c1 (configuration not stated) | x | x | 2 | -12 | x | x | x | x
O=C1NC(Cc2ccccc2)c2nc3cc(F)c(F)cc3c(=O)n2-c2cc3ccccc3cc21 (configuration not stated) | x | x | 4 | 44* | x | 19 | -2 | -10
COCCCN1C(=O)c2ccc(C(=O)Nc3ccc(OC)cc3)cc2C1=O | 9 | 7 | -3 | 58* | -3 | 49 | 2 | 1
SMILES | CCR6 antagonist | APJ antagonist | CXCR6 block | EBI2 antag | APJ ag | EBI2 conf | EBI2 agonist | bGal cs
Cc1csc(=O)n1CCC(=O)OC(C)C(=O)NCc1ccccc1 (configuration not stated) | 8 | 10 | -6 | -13 | -1 | x | x | x
Cc1ccc(/C=C/C(=O)NCc2ccncc2)cc1 | 1 | 12 | 5 | 64* | 0 | 31 | -1 | -8
CCN(C(=O)c1ccc2c(c1)OCO2)C12CC3CC(CC(C3)C1)C2 | 6 | -5 | -8 | -2 | -3 | x | x | x
CC(C)c1ccc(C(C)NCCS(=O)(=O)c2ccc(Br)cc2)cc1 (configuration not stated) | 28 | 10 | 6 | 78* | -3 | 61* | 0 | 5
CCOc1ccc(S(=O)(=O)c2c(C(=O)c3ccc(C)cc3)cnc3cc4c(cc23)OCCO4)cc1 | 4 | -3 | 10 | 47* | -5 | 14 | 1 | 8
O=C1/C(=C\c2ccc(Cl)cc2)CCC1CNc1ccc(Cl)cc1 (configuration not stated) | 17 | x | 3 | 47* | x | 11 | 1 | 8
Cc1ccc(C2=NOC(=O)/C2=C\c2ccccc2)cc1 | 7 | 8 | -8 | 7 | -1 | x | x | x
N#C/C(=N\Nc1ccccc1)C(N)=S | 15 | 22 | 12 | -15 | -6 | x | x | x
O=C(NC1CC1)C1CCN(S(=O)(=O)c2cc([N+](=O)[O-])ccc2Cl)CC1 | 10 | -17 | -4 | -4 | 1 | x | x | x
O=C(/C=C/c1ccc2ccccc2n1)N1CCN(c2ccccc2)CC1 | 9 | -8 | 8 | 2 | -2 | x | x | x
COc1ccc(CNc2ccc(-c3ccc(OC)cc3)nn2)cc1 | -4 | 7 | 10 | 74* | 3 | 39 | 0 | 4
COc1ccc(C)cc1-n1nnnc1SCC(=O)NC1CCS(=O)(=O)C1 (configuration not stated) | 0 | 22 | -1 | -5 | -1 | x | x | x
CCc1nc2ccc(C(=O)Nc3cc(-c4ccccc4)ccc3OC)cn2c1N(C)C(=O)c1cccc(OC)c1 | x | x | 11 | 43* | x | 16 | -1 | -14
Brc1ccc(-c2nnc3sc(CN4CCC5(CC4)OCCO5)cn23)cc1 | 14 | 10 | 5 | 56* | -2 | 36 | 0 | -10
